Source: ChEMBL document CHEMBL1129275, “Synthesis and in vitro and in vivo characteristics of an iodinated analogue of the beta-adrenoceptor antagonist carazolol” (J Med Chem, 1996)

What was measured:
Oryctolagus cuniculus [1] = experiment: Biodistribution pattern of [123I]- ligand was evaluated in blood of anesthetized rabbit after Intravenous injection of 50 uCi after 30 min; assay type: ADME, organism-based; details: in vivo, 0.5 h
Procedure, shortened: (§1)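 Male New Zealand white rabbits, 2.5–3.5 kg, anesthetized with 5 mg/kg xylazine plus 30 mg/kg ketamine im. Each received 50 uCi radioligand (specific activity > 5000 Ci/mmol) iv via ear vein. Animals were killed with 200 mg/kg pentobarbital im at the set time. Blood was drawn by intracardiac puncture and organs weighed. Gamma counting was decay-corrected, expressed as %ID x kg body weight/g tissue, mean ± SEM, n = 3/time point.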

Oryctolagus cuniculus [2] = experiment: Biodistribution pattern of [123I]- ligand was evaluated in intestine of anesthetized rabbit after Intravenous injection of 50 uCi after 1 hr; assay type: ADME, organism-based; details: in vivo; procedure, shortened: as §1
Oryctolagus cuniculus [3] = experiment: Biodistribution pattern of [123I]- ligand was evaluated in intestine of anesthetized rabbit after Intravenous injection of 50 uCi after 24 hr; assay type: ADME, organism-based; details: in vivo; procedure, shortened: as §1
Oryctolagus cuniculus [4] = experiment: Biodistribution pattern of [123I]- ligand was evaluated in intestine of anesthetized rabbit after Intravenous injection of 50 uCi after 4 hr; assay type: ADME, organism-based; details: in vivo; procedure, shortened: as §1
Oryctolagus cuniculus [5] = experiment: Biodistribution pattern of [123I]- ligand was evaluated in intestine of anesthetized rabbit after Intravenous injection of 50 uCi after 6 hr; assay type: ADME, organism-based; details: in vivo; procedure, shortened: as §1
Oryctolagus cuniculus [6] = experiment: Biodistribution pattern of [123I]- ligand was evaluated in kidney of anesthetized rabbit after Intravenous injection of 50 uCi after 6 hr; assay type: ADME, organism-based; details: in vivo; procedure, shortened: as §1
Oryctolagus cuniculus [7] = experiment: Biodistribution pattern of [123I]- ligand was evaluated in left atrial muscle of anesthetized rabbit after Intravenous injection of 50 uCi after 1 hr; assay type: ADME, organism-based, Muscle tissue; details: in vivo; procedure, shortened: as §1
Oryctolagus cuniculus [8] = experiment: Biodistribution pattern of [123I]- ligand was evaluated in left atrial muscle of anesthetized rabbit after Intravenous injection of 50 uCi after 2 hr; assay type: ADME, organism-based, Muscle tissue; details: in vivo; procedure, shortened: as §1
Oryctolagus cuniculus [9] = experiment: Biodistribution pattern of [123I]- ligand was evaluated in left atrial muscle of anesthetized rabbit after Intravenous injection of 50 uCi after 4 hr; assay type: ADME, organism-based, Muscle tissue; details: in vivo; procedure, shortened: as §1
Oryctolagus cuniculus [10] = experiment: Biodistribution pattern of [123I]- ligand was evaluated in left atrial muscle of anesthetized rabbit after Intravenous injection of 50 uCi after 5 min; assay type: ADME, organism-based, Muscle tissue; details: in vivo; procedure, shortened: as §1
Oryctolagus cuniculus [11] = experiment: Biodistribution pattern of [123I]- ligand was evaluated in left ventricular muscle of anesthetized rabbit after Intravenous injection of 50 uCi after 24 hr; assay type: ADME, organism-based, Muscle tissue; details: in vivo; procedure, shortened: as §1
Oryctolagus cuniculus [12] = experiment: Biodistribution pattern of [123I]- ligand was evaluated in right atrial muscle of anesthetized rabbit after Intravenous injection of 50 uCi after 2 hr; assay type: ADME, organism-based, Muscle tissue; details: in vivo
Procedure, shortened: (§2)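 Male New Zealand white rabbits (2.5–3.5 kg), anesthetized with xylazine 5 mg/kg plus ketamine 30 mg/kg im, given 50 µCi radioligand (specific activity >5000 Ci/mmol) iv via ear vein. Euthanized at set times by pentobarbital 200 mg/kg im, n = 3/time point. Organs removed and weighed, gamma-counted, decay/weight corrected; expressed as % ID x kg body weight/g tissue, mean ± SEM.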

Oryctolagus cuniculus [13] = experiment: Biodistribution pattern of [123I]- ligand was evaluated in right atrial muscle of anesthetized rabbit after Intravenous injection of 50 uCi after 30 min; assay type: ADME, organism-based, Muscle tissue; details: in vivo, 0.5 h; procedure, shortened: as §2
Oryctolagus cuniculus [14] = experiment: Cerebral biodistribution pattern of [123I]- ligand was evaluated in pituitary gland of anesthetized rabbit after Intravenous injection of 50 uCi after 6 hr; assay type: ADME, organism-based; details: in vivo; procedure, shortened: as §2
Oryctolagus cuniculus [15] = experiment: Cerebral biodistribution pattern of [123I]- ligand was evaluated in thalamus of anesthetized rabbit after Intravenous injection of 50 uCi after 24 hr; assay type: ADME, organism-based; details: in vivo; procedure, shortened: as §2
Oryctolagus cuniculus [16] = experiment: Cerebral biodistribution pattern of [123I]- ligand was evaluated in thalamus of anesthetized rabbit after Intravenous injection of 50 uCi after 2 hr; assay type: ADME, organism-based; details: in vivo; procedure, shortened: as §2
Oryctolagus cuniculus [17] = experiment: Biodistribution pattern of [123I]- ligand was evaluated in left ventricular muscle of anesthetized rabbit after Intravenous injection of 50 uCi after 5 min; assay type: ADME, organism-based, Muscle tissue; details: in vivo; procedure, shortened: as §1
Oryctolagus cuniculus [18] = experiment: Biodistribution pattern of [123I]- ligand was evaluated in lung of anesthetized rabbit after Intravenous injection of 50 uCi after 4 hr; assay type: ADME, organism-based; details: in vivo; procedure, shortened: as §1
Oryctolagus cuniculus [19] = experiment: Biodistribution pattern of [123I]- ligand was evaluated in lung of anesthetized rabbit after Intravenous injection of 50 uCi after 6 hr; assay type: ADME, organism-based; details: in vivo; procedure, shortened: as §1
Oryctolagus cuniculus [20] = experiment: Biodistribution pattern of [123I]- ligand was evaluated in muscle of anesthetized rabbit after Intravenous injection of 50 uCi after 1 hr; assay type: ADME, organism-based, Muscle tissue; details: in vivo; procedure, shortened: as §1
Oryctolagus cuniculus [21] = experiment: Biodistribution pattern of [123I]- ligand was evaluated in muscle of anesthetized rabbit after Intravenous injection of 50 uCi after 2 hr; assay type: ADME, organism-based, Muscle tissue; details: in vivo; procedure, shortened: as §1
Oryctolagus cuniculus [22] = experiment: Biodistribution pattern of [123I]- ligand was evaluated in muscle of anesthetized rabbit after Intravenous injection of 50 uCi after 5 min; assay type: ADME, organism-based, Muscle tissue; details: in vivo; procedure, shortened: as §2
Oryctolagus cuniculus [23] = experiment: Biodistribution pattern of [123I]- ligand was evaluated in left ventricular muscle of anesthetized rabbit after Intravenous injection of 50 uCi after 1 hr; assay type: ADME, organism-based, Muscle tissue; details: in vivo; procedure, shortened: as §1
Oryctolagus cuniculus [24] = experiment: Cerebral biodistribution pattern of [123I]- ligand was evaluated in frontal cortex of anesthetized rabbit after Intravenous injection of 50 uCi after 2 hr; assay type: ADME, organism-based; details: in vivo; procedure, shortened: as §2
Oryctolagus cuniculus [25] = experiment: Cerebral biodistribution pattern of [123I]- ligand was evaluated in pituitary gland of anesthetized rabbit after Intravenous injection of 50 uCi after 1 hr; assay type: ADME, organism-based; details: in vivo; procedure, shortened: as §2
Oryctolagus cuniculus [26] = experiment: Biodistribution pattern of [123I]- ligand was evaluated in blood of anesthetized rabbit after Intravenous injection of 50 uCi after 24 hr; assay type: ADME, organism-based; details: in vivo; procedure, shortened: as §1
Oryctolagus cuniculus [27] = experiment: Biodistribution pattern of [123I]- ligand was evaluated in blood of anesthetized rabbit after Intravenous injection of 50 uCi after 2 hr; assay type: ADME, organism-based; details: in vivo; procedure, shortened: as §1
Oryctolagus cuniculus [28] = experiment: Biodistribution pattern of [123I]- ligand was evaluated in blood of anesthetized rabbit after Intravenous injection of 50 uCi after 6 hr; assay type: ADME, organism-based; details: in vivo; procedure, shortened: as §1
Oryctolagus cuniculus [29] = experiment: Biodistribution pattern of [123I]- ligand was evaluated in spleen of anesthetized rabbit after Intravenous injection of 50 uCi after 1 hr; assay type: ADME, organism-based; details: in vivo; procedure, shortened: as §2
Oryctolagus cuniculus [30] = experiment: Biodistribution pattern of [123I]- ligand was evaluated in spleen of anesthetized rabbit after Intravenous injection of 50 uCi after 2 hr; assay type: ADME, organism-based; details: in vivo; procedure, shortened: as §2
Oryctolagus cuniculus [31] = experiment: Biodistribution pattern of [123I]- ligand was evaluated in spleen of anesthetized rabbit after Intravenous injection of 50 uCi after 30 min; assay type: ADME, organism-based; details: in vivo, 0.5 h; procedure, shortened: as §2
Oryctolagus cuniculus [32] = experiment: Biodistribution pattern of [123I]- ligand was evaluated in spleen of anesthetized rabbit after Intravenous injection of 50 uCi after 5 min; assay type: ADME, organism-based; details: in vivo; procedure, shortened: as §2
Oryctolagus cuniculus [33] = experiment: Biodistribution pattern of [123I]- ligand was evaluated in right ventricular muscle of anesthetized rabbit after Intravenous injection of 50 uCi after 4 hr; assay type: ADME, organism-based, Muscle tissue; details: in vivo; procedure, shortened: as §2
Oryctolagus cuniculus [34] = experiment: Biodistribution pattern of [123I]- ligand was evaluated in liver of anesthetized rabbit after Intravenous injection of 50 uCi after 1 hr; assay type: ADME, organism-based; details: in vivo; procedure, shortened: as §1
Oryctolagus cuniculus [35] = experiment: Biodistribution pattern of [123I]- ligand was evaluated in liver of anesthetized rabbit after Intravenous injection of 50 uCi after 2 hr; assay type: ADME, organism-based; details: in vivo; procedure, shortened: as §1
Oryctolagus cuniculus [36] = experiment: Biodistribution pattern of [123I]- ligand was evaluated in liver of anesthetized rabbit after Intravenous injection of 50 uCi after 5 min; assay type: ADME, organism-based; details: in vivo; procedure, shortened: as §1
Oryctolagus cuniculus [37] = experiment: Biodistribution pattern of [123I]- ligand was evaluated in liver of anesthetized rabbit after Intravenous injection of 50 uCi after 6 hr; assay type: ADME, organism-based; details: in vivo; procedure, shortened: as §1
Oryctolagus cuniculus [38] = experiment: Cerebral biodistribution pattern of [123I]- ligand was evaluated in cerebellum of anesthetized rabbit after Intravenous injection of 50 uCi after 30 min; assay type: ADME, organism-based; details: in vivo, 0.5 h; procedure, shortened: as §2

## CC(C)(/C=C/I)NC[C@H](O)COc1cccc2[nH]c3ccccc3c12
Oryctolagus cuniculus [1]
  ID x kg of body weight/g of tissue: 0.02%
Oryctolagus cuniculus [2]
  ID x kg of body weight/g of tissue: 0.1%
Oryctolagus cuniculus [3]
  ID x kg of body weight/g of tissue: 0.02%
Oryctolagus cuniculus [4]
  ID x kg of body weight/g of tissue: 0.06%
Oryctolagus cuniculus [5]
  ID x kg of body weight/g of tissue: 0.05%
Oryctolagus cuniculus [6]
  ID x kg of body weight/g of tissue: 0.04%
Oryctolagus cuniculus [7]
  ID x kg of body weight/g of tissue: 0.16%
Oryctolagus cuniculus [8]
  ID x kg of body weight/g of tissue: 0.17%
Oryctolagus cuniculus [9]
  ID x kg of body weight/g of tissue: 0.11%
Oryctolagus cuniculus [10]
  ID x kg of body weight/g of tissue: 0.36%
Oryctolagus cuniculus [11]
  ID x kg of body weight/g of tissue: 0.02%
Oryctolagus cuniculus [12]
  ID x kg of body weight/g of tissue: 0.13%
Oryctolagus cuniculus [13]
  ID x kg of body weight/g of tissue: 0.15%
Oryctolagus cuniculus [14]
  ID x kg of body weight/g of tissue: 0.06%
Oryctolagus cuniculus [15]
  ID x kg of body weight/g of tissue: 0.02%
Oryctolagus cuniculus [16]
  ID x kg of body weight/g of tissue: 0.05%
Oryctolagus cuniculus [17]
  ID x kg of body weight/g of tissue: 0.52%
Oryctolagus cuniculus [18]
  ID x kg of body weight/g of tissue: 0.82%
Oryctolagus cuniculus [19]
  ID x kg of body weight/g of tissue: 0.71%
Oryctolagus cuniculus [20]
  ID x kg of body weight/g of tissue: 0.07%
Oryctolagus cuniculus [21]
  ID x kg of body weight/g of tissue: 0.05%
Oryctolagus cuniculus [22]
  ID x kg of body weight/g of tissue: 0.08%
Oryctolagus cuniculus [23]
  ID x kg of body weight/g of tissue: 0.2%
Oryctolagus cuniculus [24]
  ID x kg of body weight/g of tissue: 0.09%
Oryctolagus cuniculus [25]
  ID x kg of body weight/g of tissue: 0.11%
Oryctolagus cuniculus [26]
  ID x kg of body weight/g of tissue: 0.01%
Oryctolagus cuniculus [27]
  ID x kg of body weight/g of tissue: 0.01%
Oryctolagus cuniculus [28]
  ID x kg of body weight/g of tissue: 0.01%
Oryctolagus cuniculus [29]
  ID x kg of body weight/g of tissue: 0.28%
Oryctolagus cuniculus [30]
  ID x kg of body weight/g of tissue: 0.22%
Oryctolagus cuniculus [31]
  ID x kg of body weight/g of tissue: 0.41%
Oryctolagus cuniculus [32]
  ID x kg of body weight/g of tissue: 0.39%
Oryctolagus cuniculus [33]
  ID x kg of body weight/g of tissue: 0.12%
Oryctolagus cuniculus [34]
  ID x kg of body weight/g of tissue: 0.13%
Oryctolagus cuniculus [35]
  ID x kg of body weight/g of tissue: 0.09%
Oryctolagus cuniculus [36]
  ID x kg of body weight/g of tissue: 0.14%
Oryctolagus cuniculus [37]
  ID x kg of body weight/g of tissue: 0.03%
Oryctolagus cuniculus [38]
  ID x kg of body weight/g of tissue: < 0.15%
